Test results published in ChEMBL document CHEMBL2046412, “Xanthine oxidase inhibitory activity of constituents of Cinnamomum cassia twigs” (Bioorg Med Chem Lett, 2012).

Columns and labels:
[1] = biological target: T1, Xanthine dehydrogenase/oxidase (Homo sapiens, UniProt P47989); test: Inhibition of xanthine oxidase- mediated uric acid formation at 50 ug/mL after 5 mins by spectrophotometry
[2] = biological target: T1, Xanthine dehydrogenase/oxidase; test: Inhibition of xanthine oxidase- mediated uric acid formation after 5 mins by spectrophotometry
In short: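 Inhibition was taken relative to uric acid formed in the uninhibited control, and IC50 was derived from the mean of triplicate measurements.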

T1 sequence (P47989 whole entry): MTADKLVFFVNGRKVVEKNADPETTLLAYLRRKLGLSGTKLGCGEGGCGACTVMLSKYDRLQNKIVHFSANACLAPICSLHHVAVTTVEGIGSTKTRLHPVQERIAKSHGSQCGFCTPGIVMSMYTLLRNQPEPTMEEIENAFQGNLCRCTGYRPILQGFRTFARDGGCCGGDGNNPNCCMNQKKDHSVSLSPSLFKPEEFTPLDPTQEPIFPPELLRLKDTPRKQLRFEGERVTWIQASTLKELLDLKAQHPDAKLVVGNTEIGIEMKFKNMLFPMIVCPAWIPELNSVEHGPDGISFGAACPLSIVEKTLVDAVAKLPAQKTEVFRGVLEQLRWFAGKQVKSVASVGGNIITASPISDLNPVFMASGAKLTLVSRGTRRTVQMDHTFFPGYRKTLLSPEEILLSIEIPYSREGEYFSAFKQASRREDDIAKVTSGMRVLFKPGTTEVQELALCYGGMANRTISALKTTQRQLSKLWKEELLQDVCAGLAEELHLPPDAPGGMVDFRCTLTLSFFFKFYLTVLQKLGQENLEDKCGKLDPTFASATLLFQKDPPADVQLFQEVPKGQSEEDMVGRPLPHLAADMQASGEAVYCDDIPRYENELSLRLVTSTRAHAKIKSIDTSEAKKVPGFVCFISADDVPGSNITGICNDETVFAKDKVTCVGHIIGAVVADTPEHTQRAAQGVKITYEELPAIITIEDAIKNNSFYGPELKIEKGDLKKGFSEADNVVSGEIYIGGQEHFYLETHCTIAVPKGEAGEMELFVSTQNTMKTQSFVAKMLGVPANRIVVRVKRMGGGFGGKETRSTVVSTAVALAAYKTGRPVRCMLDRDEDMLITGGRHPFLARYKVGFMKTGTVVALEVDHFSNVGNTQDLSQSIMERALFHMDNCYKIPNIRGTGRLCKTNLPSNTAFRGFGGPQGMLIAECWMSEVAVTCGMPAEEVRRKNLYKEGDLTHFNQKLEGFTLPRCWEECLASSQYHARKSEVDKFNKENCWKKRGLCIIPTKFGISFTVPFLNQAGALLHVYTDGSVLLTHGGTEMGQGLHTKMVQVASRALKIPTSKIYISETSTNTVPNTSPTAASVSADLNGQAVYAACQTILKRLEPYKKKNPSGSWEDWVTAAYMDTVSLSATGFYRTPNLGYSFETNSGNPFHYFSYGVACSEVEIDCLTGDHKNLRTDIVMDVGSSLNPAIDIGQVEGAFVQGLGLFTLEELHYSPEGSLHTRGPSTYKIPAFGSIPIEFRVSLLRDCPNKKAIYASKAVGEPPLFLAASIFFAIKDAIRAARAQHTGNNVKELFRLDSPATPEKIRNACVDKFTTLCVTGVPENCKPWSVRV

| SMILES | inhibition at 50 µg/mL [1] [%] | IC50 [2] [µM] |
| --- | --- | --- |
| O=C/C=C/c1ccccc1 | 96.7 | 59 |
| COc1ccccc1/C=C/C=O | 95.8 | 85.1 |
| O=C/C=C/c1ccccc1O [2-HYDROXYCINNAMALDEHYDE] | 94.2 | 98.5 |
| COC(=O)c1cccc(O[C@@H]2O[C@H](CO[C@@H]3OC[C@](O)(CO)[C@H]3O)[C@@H](O)[C@H](O)[C@H]2O)c1 [CINNACASOLIDE A] | 22.2 | > 112 |
| OC/C=C/c1ccccc1O[C@@H]1O[C@H](CO[C@@H]2OC[C@](O)(CO)[C@H]2O)[C@@H](O)[C@H](O)[C@H]1O [CINNACASOLIDE B] | 35.4 | > 113 |
| COc1cc(O[C@@H]2O[C@H](CO)[C@@H](O)[C@H](O)[C@H]2O)ccc1Oc1ccc(O[C@@H]2O[C@H](CO)[C@@H](O)[C@H](O)[C@H]2O)c(OC)c1 [CINNACASOLIDE C] | 28.2 | > 85.2 |
| O=C(O)/C=C/c1ccccc1 [CINNAMIC ACID] | 93.4 | 178 |
| OC/C=C/c1ccccc1 [CINNAMIC ALCOHOL] | 47.6 | > 373 |
| COc1cc(/C=C/C=O)ccc1O [CONIFERYL ALDEHYDE] | 72.5 | 204 |
| O=C(O)CCc1ccccc1O[C@@H]1O[C@H](CO)[C@@H](O)[C@H](O)[C@H]1O [DIHYDROMELILOTOSIDE] | 45.4 | > 152 |
| COC(=O)CCc1ccccc1O[C@@H]1O[C@H](CO)[C@@H](O)[C@H](O)[C@H]1O [METHYL DIHYDROMELILOTOSIDE] | 22.4 | > 146 |
| O=C(O)/C=C/c1ccccc1O [O-COUMARIC ACID] | 73.2 | 196 |
| O[C@@H]1[C@@H](O)[C@@H](OC/C=C/c2ccccc2)O[C@H](CO[C@@H]2OC[C@H](O)[C@H](O)[C@H]2O)[C@H]1O [ROSAVIN] | 18.7 | > 117 |
